Test results reported in ChEMBL document CHEMBL2169835, “Flavonoid dimers as novel, potent antileishmanial agents” (J Med Chem, 2012).

Legend:
[1] = Cytotoxicity against mouse Peritoneal macrophages cells after 72 hrs by MTS assay; format: cell-based; details: Peritoneal macrophage cell
How it was run: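 Primary mouse peritoneal elicited macrophages were seeded at 2 × 10^4 cells per well in DMEM with 10% heat-inactivated FBS. They were exposed to graded doses for 72 h at 37 °C in 5% CO2. Survival was read by MTS/PMS tetrazolium reduction (OD 490 nm) relative to untreated control. The IC50 was the concentration halving OD. Results are mean ± SEM of 1–4 independent experiments.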

Leishmania donovani [2] = experiment: Antimicrobial activity against SSG-resistant Leishmania donovani 39 promastigote assessed as inhibition of parasite growth after 72 hrs by MTS assay; format: functional, organism-based; details: Leishmania donovani, 39, 72 h
How it was run: (§1)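 Promastigotes were grown in Schneider's medium pH 6.9 with 10% heat-inactivated FBS at 27 °C, seeded at 1 × 10^5 per well, and exposed to serial concentrations for 72 h at 27 °C. Compounds were in DMSO (≤1% final) or water. MTS:PMS (20:1) was added for 4 h, then OD490 was read. Survival was % of untreated control; IC50 = concentration halving OD; N = 1−4.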

Leishmania donovani [3] = experiment: Antimicrobial activity against wild-type Leishmania donovani AG83 promastigote assessed as inhibition of parasite growth after 72 hrs by MTS assay; format: functional, organism-based; details: AG83, 72 h
How it was run: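 Promastigotes were grown in Schneider's medium pH 6.9 with 10% heat-inactivated FBS at 27 °C, seeded at 1 × 10^5 per well, and exposed to serial concentrations for 72 h at 27 °C. Compounds were in DMSO (≤1% final) or water. MTS:PMS (20:1) was added for 4 h, then OD490 was read.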

Leishmania donovani [4] = experiment: Selectivity ratio of IC50 for Leishmania donovani promastigote to IC50 for SSG-resistant Leishmania donovani 39 amastigote infected in mouse peritoneal macrophages; format: functional
[5] = Therapeutic index, ratio of IC50 for mouse Peritoneal macrophages to IC50 for SSG-resistant Leishmania donovani 39 amastigote infected in mouse peritoneal macrophages; details: read-out: Ratio IC50
[6] = Therapeutic index, ratio of IC50 for mouse Peritoneal macrophages to IC50 for SSG-resistant Leishmania donovani 39 promastigote; details: read-out: Ratio IC50
How it was run: (§2)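 Index is PEM cytotoxicity IC50 over promastigote IC50. For PEM, cells were seeded at 2 × 10^4 per well in supplemented DMEM, given graded doses for 72 h at 37 °C, 5% CO2, and read by MTS survival.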

[7] = Therapeutic index, ratio of IC50 for mouse Peritoneal macrophages to IC50 for pentamidine-resistant Leishmania donovani AG83PentR50 promastigote; details: read-out: Ratio IC50; how it was run: as §2
[8] = Therapeutic index, ratio of IC50 for mouse PEM cells to IC50 for wild-type Leishmania donovani AG83 promastigote; format: cell-based; details: read-out: Ratio IC50; how it was run: as §2
RAW264.7 = experiment: Cytotoxicity against mouse RAW264.7 cells after 72 hrs by MTS assay; format: cell-based; details: RAW264.7, 72 h
How it was run: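 RAW 264.7 murine macrophage line was plated at 1 × 10^4 cells per well in supplemented DMEM. Cells received a graded compound series for 72 h at 37 °C, 5% CO2, with a maximum of 1% DMSO. Viability was measured by MTS with PMS coupling at OD 490 nm, as percent of untreated control. The IC50 was the concentration reducing OD by half, given as mean ± SEM, N = 1–4.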

Leishmania donovani [9] = experiment: Antimicrobial activity against SSG-resistant Leishmania donovani 39 amastigote infected in mouse peritoneal macrophages assessed as inhibition of parasite growth after 72 hrs by Giemsa staining method; format: functional, organism-based; details: Leishmania donovani, 39, 72 h
How it was run: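 Mouse peritoneal elicited macrophages were seeded on coverslips at 1 × 10^5 cells per well in DMEM with 10% heat-inactivated FBS and left to attach overnight. They were infected overnight with late-log Ld39 promastigotes (parasite:macrophage 20:1) at 37 °C, 5% CO2, then washed. Compounds were applied for 72 h at 37 °C. Giemsa-stained amastigotes per 100 macrophages gave IC50; N = 1−3.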

Leishmania donovani [10] = experiment: Antimicrobial activity against pentamidine-resistant Leishmania donovani AG83PentR50 promastigote assessed as inhibition of parasite growth after 72 hrs by MTS assay; format: functional, organism-based; details: AG83PentR50, 72 h; how it was run: as §1
Leishmania donovani [11] = experiment: Antimicrobial activity against axenically grown Leishmania donovani amastigotes; format: functional, organism-based

Compound | IC50 [1] [µM] | IC50 (Leishmania donovani [2]) [µM] | IC50 (Leishmania donovani [3]) [µM] | Ratio IC50 (Leishmania donovani [4]) | selectivity ratio [5] | selectivity ratio [6] | selectivity ratio [7] | selectivity ratio [8] | IC50 (RAW264.7) [µM] | IC50 (Leishmania donovani [9]) [µM] | IC50 (Leishmania donovani [10]) [µM] | IC50 (Leishmania donovani [11]) [µM]
COc1cc(-c2cc(=O)c3ccccc3o2)ccc1OCCOCCN(CCOCCOc1ccc(-c2cc(=O)c3ccccc3o2)cc1OC)Cc1ccncc1 | 2.7 | 0.69 | 0.63 |  |  |  |  |  |  |  |  | 
O=c1c(O)c(-c2ccc(O)c(O)c2)oc2cc(O)cc(O)c12 [QUERCETIN] | > 100 | > 100 | 103 | 17 | > 16.7 | > 1 | > 1.4 | > 1 | 95.6 | 6 | 69.6 | 
O=c1cc(-c2ccc(OCCOCCN(CCOCCOc3ccc(-c4cc(=O)c5ccccc5o4)cc3)Cc3ccccn3)cc2)oc2ccccc12 | > 33 | 4.2 | 5 |  | > 8 |  |  |  | 53 | 4.1 |  | 
sodium stibogluconate |  |  |  | 11 |  |  |  |  |  |  |  | 
C[C@@H]1[C@H](O)[C@@H](C)/C=C/C=C/C=C/C=C/C=C/C=C/C=C/[C@H](O[C@@H]2O[C@H](C)[C@@H](O)[C@H](N)[C@@H]2O)C[C@@H]2O[C@](O)(C[C@@H](O)C[C@@H](O)[C@H](O)CC[C@@H](O)C[C@@H](O)CC(=O)O[C@H]1C)C[C@H](O)[C@H]2C(=O)O [AMPHOTERICIN B] | 7.4 | 0.095 | 0.09 |  | 119 | 77.9 | 145 | 82.2 | 12 | 0.062 | 0.051 | 
O=c1cc(-c2ccc(O)c(O)c2)oc2cc(O)cc(O)c12 [LUTEOLIN] | 77.7 | 89 | 114 | 12 | 10.1 | 0.9 | 0.9 | 0.7 | 43.2 | 7.7 | 90.9 | 
O=c1cc(-c2ccc(OCCOCCN(CCOCCOc3ccc(-c4cc(=O)c5ccccc5o4)cc3)Cc3cccnc3)cc2)oc2ccccc12 | 33.1 | 0.98 | 0.56 |  | 13.8 |  |  |  |  | 2.4 |  | 
CCCCCCCCCCCCCCCCOP(=O)([O-])OCC[N+](C)(C)C [MILTEFOSINE] | 75.3 | 17.3 |  |  |  |  |  |  | 20 | 16 | 9.3 | 
O=c1cc(-c2ccccc2OCCOCCN(CCOCCOc2ccccc2-c2cc(=O)c3ccccc3o2)Cc2ccncc2)oc2ccccc12 | > 11 | 4 | 2.3 |  | > 1.6 |  |  |  |  | 7 |  | 
COc1ccc(-c2cc(=O)c3c(O)cc(O)c(-c4cc(-c5cc(=O)c6c(O)cc(OC)cc6o5)ccc4OC)c3o2)cc1 [SCIADOPITISIN] |  |  |  |  |  |  |  |  |  |  |  | 8.2
N#Cc1cc(CN(CCOCCOc2ccc(-c3cc(=O)c4ccccc4o3)cc2)CCOCCOc2ccc(-c3cc(=O)c4ccccc4o3)cc2)ccn1 | > 92 | > 50 | 1.1 |  | > 12.1 |  |  |  |  | 7.6 |  | 
O=c1cc(-c2ccc(OCCOCCN(CCOCCOc3ccc(-c4cc(=O)c5ccccc5o4)cc3)Cc3ccncn3)cc2)oc2ccccc12 | > 33 | 0.58 | 0.44 |  | > 23.6 |  |  |  |  | 1.4 |  | 
O=c1cc(-c2ccc(Oc3c(O)cc(O)c4c(=O)cc(-c5ccc(O)cc5)oc34)cc2)oc2cc(O)cc(O)c12 [LANAROFLAVONE] |  |  |  |  |  |  |  |  |  |  |  | 7.2
O=c1cc(-c2cccc(OCCOCCN(CCOCCOc3cccc(-c4cc(=O)c5ccccc5o4)c3)Cc3ccncc3)c2)oc2ccccc12 | > 50 | 0.44 | 0.19 |  | > 21.7 |  |  |  |  | 2.3 |  | 
